For orientation: IC50 means the point on the concentration scale where inhibition reaches its midpoint. One may read the half-life as the time needed for the level to fall by half in the phase considered. In general, clearance refers to a measure of how efficiently the substance is removed, as volume per time. By bioavailability is commonly meant the share of a dose that reaches the circulation, judged against a reference dose that is usually intravenous. Usually Vd stands for a proportionality between amount in the body and measured concentration, not a real space.

In series [1] the target is Histone deacetylase 1 (Homo sapiens, UniProt Q13547). Description: Inhibition of human HDAC1 expressed in domain of SMRT.
Chain of Histone deacetylase 1 (Q13547 whole entry, the tested form may be a part): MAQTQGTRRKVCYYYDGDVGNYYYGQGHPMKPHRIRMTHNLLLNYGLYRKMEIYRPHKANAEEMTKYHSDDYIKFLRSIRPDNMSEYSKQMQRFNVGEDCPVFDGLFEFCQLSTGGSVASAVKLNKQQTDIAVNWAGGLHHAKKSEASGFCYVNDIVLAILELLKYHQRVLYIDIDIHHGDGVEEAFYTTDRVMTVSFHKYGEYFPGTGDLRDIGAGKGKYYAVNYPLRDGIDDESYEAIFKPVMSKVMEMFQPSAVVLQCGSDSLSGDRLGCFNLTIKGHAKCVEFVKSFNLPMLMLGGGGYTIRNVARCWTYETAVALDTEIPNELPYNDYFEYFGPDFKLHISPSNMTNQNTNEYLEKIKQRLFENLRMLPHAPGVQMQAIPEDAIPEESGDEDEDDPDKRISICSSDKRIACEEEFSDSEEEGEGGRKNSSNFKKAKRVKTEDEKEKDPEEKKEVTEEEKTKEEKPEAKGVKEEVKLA
Series [2] has as its system HCT-116. Put plainly: Antiproliferative activity against HCT116 cells after 72 hrs. It is filed as functional, cell-based, Homo sapiens.
Series [3] can be described thus: Half life in rat at 4.0 mg/kg, po. The following applies: in vivo. More on the design: dose 4 mg/kg, route oral. Type of series: ADME, organism-based.
The nature of series [4]: Half life in rhesus monkey at 2.0 mg/kg, po. The following applies: in vivo. It is filed as ADME, organism-based, Macaca mulatta. More on the design: dose 2 mg/kg, route oral.
In series [5] the target is T1, Protein deacetylase HDAC6 (Homo sapiens, UniProt Q9UBN7).
T1 sequence (Q9UBN7 whole entry): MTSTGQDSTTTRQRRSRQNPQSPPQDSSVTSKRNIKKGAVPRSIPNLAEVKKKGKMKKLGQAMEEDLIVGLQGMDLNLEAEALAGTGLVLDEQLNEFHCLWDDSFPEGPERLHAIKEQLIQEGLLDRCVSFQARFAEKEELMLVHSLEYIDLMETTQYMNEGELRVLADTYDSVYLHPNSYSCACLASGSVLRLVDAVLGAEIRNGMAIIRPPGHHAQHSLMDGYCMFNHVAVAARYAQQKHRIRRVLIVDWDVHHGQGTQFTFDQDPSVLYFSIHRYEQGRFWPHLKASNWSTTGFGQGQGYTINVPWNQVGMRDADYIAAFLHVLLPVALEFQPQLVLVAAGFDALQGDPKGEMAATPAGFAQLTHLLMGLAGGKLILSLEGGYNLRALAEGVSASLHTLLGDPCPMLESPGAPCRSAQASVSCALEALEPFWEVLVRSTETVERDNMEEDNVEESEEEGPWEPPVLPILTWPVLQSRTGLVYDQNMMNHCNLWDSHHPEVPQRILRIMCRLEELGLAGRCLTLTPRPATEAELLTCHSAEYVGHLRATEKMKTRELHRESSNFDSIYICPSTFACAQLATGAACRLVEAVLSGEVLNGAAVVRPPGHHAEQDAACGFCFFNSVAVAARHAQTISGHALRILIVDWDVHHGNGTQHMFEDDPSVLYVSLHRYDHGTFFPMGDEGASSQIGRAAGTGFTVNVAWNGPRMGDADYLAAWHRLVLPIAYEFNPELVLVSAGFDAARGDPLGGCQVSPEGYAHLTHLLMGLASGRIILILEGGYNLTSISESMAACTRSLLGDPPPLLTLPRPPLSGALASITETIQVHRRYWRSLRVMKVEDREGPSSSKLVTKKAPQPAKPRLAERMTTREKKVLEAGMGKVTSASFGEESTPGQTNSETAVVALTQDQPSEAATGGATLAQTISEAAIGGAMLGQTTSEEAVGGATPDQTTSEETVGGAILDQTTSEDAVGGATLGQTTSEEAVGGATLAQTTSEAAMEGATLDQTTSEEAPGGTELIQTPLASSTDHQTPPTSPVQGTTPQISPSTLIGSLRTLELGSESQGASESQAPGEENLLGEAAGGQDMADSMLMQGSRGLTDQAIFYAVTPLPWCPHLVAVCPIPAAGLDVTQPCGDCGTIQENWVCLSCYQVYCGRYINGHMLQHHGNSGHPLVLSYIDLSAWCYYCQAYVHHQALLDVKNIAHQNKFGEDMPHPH
Put plainly: Inhibition of human HDAC6. The essentials:
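C-terminal FLAG-tagged human HDAC6 overexpressed in mammalian cells, anti-FLAG affinity-purified, 1–30 nM final. Inhibitor serially diluted 3-fold in DMSO from 10 mM stock, then 20-fold into assay buffer. Enzyme preincubated with compound 10 min at RT. Fluor-de-Lys substrate added, 60 min at 37 °C. Developer containing SAHA added, fluorescence read at Ex 360/Em 460 nm. IC50 reported.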

A short description of series [6]: Plasma clearance in rhesus monkey at 1.0 mg/kg, iv. It is filed as ADME, organism-based, Macaca mulatta. Set-up: dose 1 mg/kg, route intravenous.
Series [7] is described as follows: Plasma clearance in dog at 0.6 mg/kg, iv. Type of series: ADME, organism-based, Canis lupus familiaris. More on the design: dose 0.6 mg/kg, route intravenous.
The nature of series [8]: Bioavailability in rhesus monkey at 2.0 mg/kg, po. It is filed as ADME, organism-based, Macaca mulatta. The following applies: in vivo.
The target in series [9] is Histone deacetylase 2 (Homo sapiens, UniProt Q92769). Put plainly: Inhibition of human HDAC2 expressed in domain of SMRT.
Chain of Histone deacetylase 2 (Q92769 whole entry, the tested form may be a part): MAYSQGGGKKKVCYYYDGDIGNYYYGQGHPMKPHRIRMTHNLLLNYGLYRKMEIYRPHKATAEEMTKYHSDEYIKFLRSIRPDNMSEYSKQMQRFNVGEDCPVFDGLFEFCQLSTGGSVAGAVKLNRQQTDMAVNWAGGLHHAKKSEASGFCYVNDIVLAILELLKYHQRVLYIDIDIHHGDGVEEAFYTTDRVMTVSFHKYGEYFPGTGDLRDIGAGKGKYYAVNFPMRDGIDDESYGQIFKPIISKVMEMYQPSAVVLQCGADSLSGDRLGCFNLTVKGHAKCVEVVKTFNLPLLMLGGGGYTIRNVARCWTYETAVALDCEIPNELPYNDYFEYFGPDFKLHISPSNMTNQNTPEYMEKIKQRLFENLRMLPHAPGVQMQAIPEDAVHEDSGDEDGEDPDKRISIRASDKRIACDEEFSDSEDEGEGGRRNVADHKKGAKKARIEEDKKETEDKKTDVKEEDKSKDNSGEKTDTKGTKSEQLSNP
Series [10] is described as follows: Half life in dog at 1.2 mg/kg, po. It is filed as ADME, organism-based, Canis lupus familiaris. The following applies: in vivo. More on the design: dose 1.2 mg/kg, route oral.
The nature of series [11]: Volume of distribution in rhesus monkey at 1.0 mg/kg, iv. Type of series: ADME, organism-based, Macaca mulatta. Set-up: dose 1 mg/kg, route intravenous. The following applies: in vivo.
The nature of series [12]: Plasma clearance in rat at 2.0 mg/kg, iv. It is filed as ADME, organism-based. Set-up: dose 2 mg/kg, route intravenous.
The nature of series [13]: Bioavailability in dog at 1.2 mg/kg, po. It is filed as ADME, organism-based, Canis lupus familiaris. The following applies: in vivo.
In series [14] the target is Histone deacetylase 3 (Homo sapiens, UniProt O15379). Description: Inhibition of human HDAC3 expressed in domain of SMRT. In outline: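 C-terminal FLAG-tagged human HDAC3, co-expressed with the SMRT domain, was overexpressed in mammalian cells and purified on anti-FLAG matrix. Enzyme at 1–30 nM final was preincubated with 3× serially diluted inhibitor for 10 min at RT. Fluor-de-Lys substrate was then added for 60 min at 37 °C, followed by developer containing SAHA. Fluorescence was read at Ex 360/Em 460 nm to give IC50.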
Chain of Histone deacetylase 3 (O15379 whole entry, the tested form may be a part): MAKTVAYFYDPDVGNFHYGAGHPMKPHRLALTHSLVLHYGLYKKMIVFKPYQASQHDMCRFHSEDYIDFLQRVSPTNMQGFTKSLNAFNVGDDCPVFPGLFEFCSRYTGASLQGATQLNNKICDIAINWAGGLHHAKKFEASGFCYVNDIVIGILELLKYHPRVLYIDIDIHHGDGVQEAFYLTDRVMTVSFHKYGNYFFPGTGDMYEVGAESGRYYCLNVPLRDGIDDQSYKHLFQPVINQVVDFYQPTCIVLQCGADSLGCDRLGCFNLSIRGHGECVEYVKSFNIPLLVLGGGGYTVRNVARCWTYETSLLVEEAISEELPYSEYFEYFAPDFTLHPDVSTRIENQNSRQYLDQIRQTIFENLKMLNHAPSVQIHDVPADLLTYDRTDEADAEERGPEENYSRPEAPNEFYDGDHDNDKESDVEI

Series [15] can be described thus: Bioavailability in rat at 4.0 mg/kg, po. Type of series: ADME, organism-based. The following applies: in vivo.
A short description of series [16]: Volume of distribution in rat at 2.0 mg/kg, iv. It is filed as ADME, organism-based. More on the design: dose 2 mg/kg, route intravenous. The following applies: in vivo.
Series [17] in a line: Volume of distribution in dog at 0.6 mg/kg, iv. Set-up: dose 0.6 mg/kg, route intravenous. The following applies: in vivo. Type of series: ADME, organism-based, Canis lupus familiaris.
The target of series [18] is T2, Histone deacetylase 8 (Homo sapiens, UniProt Q9BY41).
T2 sequence (Q9BY41 whole entry): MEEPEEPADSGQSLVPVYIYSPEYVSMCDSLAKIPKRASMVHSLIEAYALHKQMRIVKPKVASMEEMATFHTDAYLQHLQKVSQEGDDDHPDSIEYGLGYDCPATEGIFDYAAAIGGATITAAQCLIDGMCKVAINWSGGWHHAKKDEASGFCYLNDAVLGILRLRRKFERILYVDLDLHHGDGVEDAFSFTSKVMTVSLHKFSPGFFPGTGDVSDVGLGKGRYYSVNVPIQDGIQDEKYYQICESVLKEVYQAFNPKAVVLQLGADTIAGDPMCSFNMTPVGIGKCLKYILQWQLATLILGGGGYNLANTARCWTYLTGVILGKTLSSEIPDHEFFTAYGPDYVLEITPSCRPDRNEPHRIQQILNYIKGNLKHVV
Put plainly: Inhibition of human HDAC8. The essentials: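 HDAC8 came from the Institute for Research in Molecular Biology, Pomezia, and was used at 1–30 nM final. It was preincubated with 3× serially diluted inhibitor for 10 min at RT. Fluor-de-Lys HDAC8 substrate was added for 15 min at 37 °C, then HDAC8 developer containing SAHA. Fluorescence was read at Ex 360/Em 460 nm to give IC50.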

Series [19] relates to HCT-116. Description: Antiproliferative activity against HCT116 cells after 96 hrs. It is filed as functional, cell-based. The following applies: Homo sapiens, HCT-116, 96 h.
Where [20] appears, read: Homo sapiens, HCT-116, 72 h, read-out: IC50.

On to `CC(Cc1ccc(C(=O)Nc2ccccc2N)cc1)(C(=O)Nc1ccccc1)C(=O)Nc1ccccc1`, for which the values for the IC50 in [1] and in series [2] (setting [20]) were 200 nM and 2520 nM, respectively.
For `Nc1ccccc1NC(=O)c1ccc(C(C(=O)Nc2cccc(N3CCOCC3)c2)C(=O)Nc2cccc(N3CCOCC3)c2)cc1` the same measures were 45 nM and 542 nM.
For the compound `Nc1ccccc1NC(=O)c1ccc(C(C(=O)Nc2ccccc2)C(=O)Nc2ccccc2)cc1`, the results for the half-life in series [3], in series [4] and in [10] were 228 min, 624 min and 510 min, respectively. In addition, the concentration for half-maximal inhibition (IC50) in [5] was more than 10 µM; in series [9], 313 nM; in series [1] it was 36 nM; in series [14] it was 697 nM; in [2] (setting [20]), 171 nM; in [18] it was more than 10 µM. Besides, the clearance turned out to be 12 mL/min/kg in [6], 3 mL/min/kg in series [7] and 55 mL/min/kg in [12]. Also, the bioavailability in [8] came out at 27%; in [13] it was 88%; in [15] it was 88%. Further, the figures for the Vd in series [11], in [16] and in [17] were 1.7 L/kg, 12 L/kg and 1.8 L/kg, respectively.
In the case of `CC(=O)NO` [ACETOHYDROXAMIC ACID], in [1], the IC50 was determined as 625000 nM.
Regarding `Nc1ccccc1NC(=O)c1ccc(C(C(=O)NCc2ccccc2)C(=O)NCc2ccccc2)cc1`, the half-maximal inhibitory concentration (IC50) in series [1] was 199 nM; in series [2] (setting [20]) it was 596 nM.
With `CN(C(=O)C(C(=O)N(C)c1ccccc1)c1ccc(C(=O)Nc2ccccc2N)cc1)c1ccccc1`, the half-inhibitory concentration (IC50) was 7190 nM in [1] and “Not Active” in series [2] (hct-116).
On to `CC(C)(C)c1ccc(C(=O)NO)cc1`, for which the IC50 in series [1] was determined as 715 nM.
For `Nc1ccccc1NC(=O)c1ccc(C(C(=O)NCCCc2ccccc2)C(=O)NCCCc2ccccc2)cc1`, the IC50 in [1] was 229 nM; in series [2] (setting [20]), 987 nM.
Compound `O=C(NO)c1ccccc1` [BENZOHYDROXAMATE] came in with a half-maximal inhibitory concentration (IC50) in [1] of 20000 nM.
Regarding `COc1cccc(NC(=O)C(C(=O)Nc2cccc(OC)c2)c2ccc(C(=O)Nc3ccccc3N)cc2)c1`, the IC50 in [1] is 35 nM; in [2] (setting [20]), 383 nM.
For the compound `Nc1ccccc1NC(=O)c1ccc(C(C(=O)Nc2cccc3cccnc23)C(=O)Nc2cccc3cccnc23)cc1`, the IC50 was determined as 103 nM in series [1] and 1200 nM in series [2] (setting [20]).
For `COc1ccccc1NC(=O)C(C(=O)Nc1ccccc1OC)c1ccc(C(=O)Nc2ccccc2N)cc1` the same measures were 47 nM and 394 nM.
In the case of `Nc1ccccc1NC(=O)c1ccc(C(C(=O)Nc2ccc(F)cc2)C(=O)Nc2ccc(F)cc2)cc1`, the concentration for half-maximal inhibition (IC50) was 222 nM in series [19] and 63 nM in series [1].
On to `CN(C(=O)C(C(=O)Nc1ccccc1)c1ccc(C(=O)Nc2ccccc2N)cc1)c1ccccc1` (stereo unspecified), for which the results for the IC50 in [1] and in series [2] (setting [20]) were 196 nM and 1140 nM, respectively.
In the case of `Nc1ccccc1NC(=O)c1ccc(C(C(=O)Nc2ccc3c(c2)OCCO3)C(=O)Nc2ccc3c(c2)OCCO3)cc1`, the IC50 in series [1] was found to be 21 nM; in series [2] (setting [20]), 220 nM.
Consider `N#Cc1cccc(NC(=O)C(C(=O)Nc2cccc(C#N)c2)c2ccc(C(=O)Nc3ccccc3N)cc2)c1`, for which the 50% inhibitory concentration (IC50) in series [19] was 500 nM; in series [1], 34 nM.
With `CC(C(=O)Nc1ccccc1)(C(=O)Nc1ccccc1)c1ccc(C(=O)Nc2ccccc2N)cc1`, the 50% inhibitory concentration (IC50) in [1] is 198 nM; in series [2] (setting [20]), 2120 nM.
In turn, `O=C(NO)c1ccc(C(C(=O)Nc2ccccc2)C(=O)Nc2ccccc2)cc1` returned an IC50 in series [1] of 5 nM.
Take `Nc1ccccc1NC(=O)c1ccc(CC(C(=O)Nc2ccccc2)C(=O)Nc2ccccc2)cc1`: the values for the half-maximal inhibitory concentration (IC50) in [1] and in series [2] (setting [20]) were 47 nM and 579 nM, respectively.
Consider `Nc1ccccc1NC(=O)c1ccc(C(C(=O)Nc2cccc(F)c2)C(=O)Nc2cccc(F)c2)cc1`, for which the IC50 in series [1] came out at 56 nM; in [2] (setting [20]), 607 nM.
For `Nc1ccccc1NC(=O)c1ccc(C(F)(C(=O)Nc2ccccc2)C(=O)Nc2ccccc2)cc1` the same measures were 48 nM and 425 nM.
As for `Nc1ccccc1NC(=O)c1ccc(C(O)(C(=O)Nc2ccccc2)C(=O)Nc2ccccc2)cc1`, the IC50 in series [1] was 94 nM; in [2] (setting [20]), 773 nM.

Source of the values: ChEMBL document CHEMBL1140029, “Design of novel histone deacetylase inhibitors” (Bioorg Med Chem Lett, 2007).
